From PMC7425103 (Drug Design, Development and Therapy, 2020)

What was measured:
Type in all cases: cell-based, human
MCF-7 cell line [1] = assay: Annexin V-FITC/PI staining apoptosis assay; conditions: MCF-7, at IC50, 24 hours
Summary of the method: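 MCF-7 cells were seeded at 4 x 10^6/well and exposed to the test compound for 24 hours. Cells were washed three times with ice-cold PBS and resuspended in PBS. They were then stained with Annexin V-FITC and PI from a kit for 15 minutes at room temperature in the dark, and analysed by flow cytometry.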

[2] = test system: MCF-7 (breast cancer) cell line; assay: MTT anticancer; conditions: ratio of IC50 values vs reference CA-4
Summary of the method: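 ATCC MCF-7 cells were grown in DMEM with 10% FBS and penicillin/streptomycin. After trypsin detachment they were seeded at 1000–2000 cells/well and held 34 hours at 37°C in 5% CO2. Test compound was added at 0.1, 1, 10, 25 and 100 μM for 72 hours. Then 5% MTT was added for 2 h at 37°C, formazan was dissolved in isopropanol, and absorbance was read at 570 nm. Viability was expressed as % of control and IC50 derived by curve fitting.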

MCF-7 cell line [3] = assay: Cell cycle analysis by DNA flow cytometry; conditions: MCF-7, at IC50
[4] = test system: Hep G2 (hepatocellular liver carcinoma) cell line; assay: MTT anticancer; conditions: ratio of IC50 values vs reference CA-4

## COc1cc(/C=C/C(=O)c2ccc(NC(=O)c3ccccc3CN3C(=O)c4ccccc4C3=O)cc2)cc(OC)c1OC [Compound 7j, (E)-2-((1,3-Dioxoisoindolin-2-Yl)Methyl)-N-(4-(3-(3,4,5-Trimethoxyphenyl)Acryloyl)Phenyl)Benzamide]
MCF-7 cell line [1]
  cell necrosis, fold increase compared to untreated control: 2.09 fold
  early apoptotic cell population, fold more than untreated control: 14.36 fold
  late apoptotic cells population, folds increase vs untreated control: 44.60 fold
[2]
  fold anticancer activity relative to CA-4, MCF-7: 2.57 fold
MCF-7 cell line [3]
  apoptosis at preG1 phase, times higher than entinostat: 1.04 times
  cell accumulation percentage at G2/M phase, fold higher than CA-4: 1.05 fold
  percentage of cells at G2/M, folds higher than entinostat: 1.53 fold
[4]
  fold anticancer activity relative to CA-4, Hep G2: 4.51 fold
